The nature of test [1]: Displacement of [3H]flumazenil form benzodiazepine-binding site of GABA(A) receptor in rat cortical membrane after 30 mins by glass fiber filtration assay. It is filed as cell membranes. The conditions noted are these: in the assay text read “after 40 mins” for “after 30 mins”. In short, it runs like this:
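Rat cortex homogenized in 30 mM Tris–HCl pH 7.4, washed by 27,000g spins, held at 37 °C for 30 min, stored at −20 °C. Membranes (1 mg original tissue/0.55 mL) in 50 mM Tris–citrate pH 7.1 with 1 nM final [3H]flumazenil, 40 min at 0–4 °C. GF/C filtration. Nonspecific binding with 1 µM clonazepam. IC50 from 4–6 concentrations; Ki = IC50/(1+L/KD).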

Test [2] addresses T1, GABA-A receptor; alpha-5/beta-3/gamma-2 (Homo sapiens, UniProt P18507+P28472+P31644).
T1 sequence (P18507 whole entry): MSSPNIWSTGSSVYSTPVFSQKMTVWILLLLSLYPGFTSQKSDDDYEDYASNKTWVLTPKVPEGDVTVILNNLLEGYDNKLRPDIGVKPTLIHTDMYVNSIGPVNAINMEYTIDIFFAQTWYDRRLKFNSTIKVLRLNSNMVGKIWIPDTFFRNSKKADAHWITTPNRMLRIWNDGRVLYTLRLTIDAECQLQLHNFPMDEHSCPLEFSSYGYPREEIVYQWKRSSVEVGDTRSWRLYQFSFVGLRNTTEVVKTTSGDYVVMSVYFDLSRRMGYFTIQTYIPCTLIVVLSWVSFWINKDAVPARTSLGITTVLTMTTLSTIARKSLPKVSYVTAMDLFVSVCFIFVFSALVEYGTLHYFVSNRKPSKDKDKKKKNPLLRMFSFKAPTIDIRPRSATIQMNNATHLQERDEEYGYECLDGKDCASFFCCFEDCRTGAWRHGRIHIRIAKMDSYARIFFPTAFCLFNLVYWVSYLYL
T1 sequence (P28472 whole entry): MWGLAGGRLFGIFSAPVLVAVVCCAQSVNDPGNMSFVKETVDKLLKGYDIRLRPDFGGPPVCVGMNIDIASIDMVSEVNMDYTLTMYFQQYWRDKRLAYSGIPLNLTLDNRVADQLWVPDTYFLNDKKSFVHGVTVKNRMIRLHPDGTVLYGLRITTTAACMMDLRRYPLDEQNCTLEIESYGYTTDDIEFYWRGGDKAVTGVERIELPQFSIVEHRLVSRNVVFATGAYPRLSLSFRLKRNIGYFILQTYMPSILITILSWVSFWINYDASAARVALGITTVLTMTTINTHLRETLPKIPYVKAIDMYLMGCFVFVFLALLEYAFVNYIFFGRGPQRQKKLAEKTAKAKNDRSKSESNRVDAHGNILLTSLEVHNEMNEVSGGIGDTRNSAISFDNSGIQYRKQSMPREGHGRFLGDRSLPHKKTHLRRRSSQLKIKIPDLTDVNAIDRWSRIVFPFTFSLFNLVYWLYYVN
T1 sequence (P31644 whole entry): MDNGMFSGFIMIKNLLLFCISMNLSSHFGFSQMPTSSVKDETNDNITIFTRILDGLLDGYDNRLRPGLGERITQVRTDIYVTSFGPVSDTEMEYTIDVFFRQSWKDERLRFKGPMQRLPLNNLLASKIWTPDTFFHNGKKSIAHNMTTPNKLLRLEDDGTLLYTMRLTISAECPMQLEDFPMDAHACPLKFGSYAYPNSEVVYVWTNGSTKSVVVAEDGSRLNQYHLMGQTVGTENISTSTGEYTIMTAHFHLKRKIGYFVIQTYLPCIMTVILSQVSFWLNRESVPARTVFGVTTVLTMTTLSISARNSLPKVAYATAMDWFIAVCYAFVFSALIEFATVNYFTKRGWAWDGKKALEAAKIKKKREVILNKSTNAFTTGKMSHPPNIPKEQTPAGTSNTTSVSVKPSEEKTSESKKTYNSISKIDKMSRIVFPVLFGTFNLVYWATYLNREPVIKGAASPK
As to the kind of experiment: Displacement of [3H]flumazenil human recombinant alpha5beta3gamma2 GABA(A) receptor expressed in HEK293 cells after 30 mins by glass fiber filtration assay. In kind it is cell-based. The conditions noted are these: in the assay text read “after 40 mins” for “after 30 mins”. In short, it runs like this:
(§1)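 HEK cell membranes carrying human receptors in 50 mM Tris–citrate pH 7.1 with 1 nM final [3H]flumazenil, incubated 40 min on ice (0–4 °C). Filtered on GF/C and washed with ice-cold buffer. Clonazepam 1 µM final defined nonspecific binding. IC50 from 4–6 test concentrations, converted by Ki = IC50/(1+L/KD). Mean ± SD of three determinations.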

The species named for test [3] is Homo sapiens. In words: Selectivity ratio of Ki for human recombinant alpha2beta3gamma2 GABA(A) receptor to Ki for human recombinant alpha1beta3gamma2 GABA(A) receptor. The procedure, abridged: (§2)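 Ratio of the Ki at the named subtype to the Ki at α1β3γ2. Both Ki values come from [3H]flumazenil (1 nM) displacement on membranes of HEK cells with human receptors, run 40 min at 0–4 °C with GF/C filtration. Ki = IC50/(1+L/KD).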

The target of test [4] is T2, GABA-A receptor; alpha-1/beta-3/gamma-2 (Homo sapiens, UniProt P14867+P18507+P28472).
T2 sequence (P14867 whole entry): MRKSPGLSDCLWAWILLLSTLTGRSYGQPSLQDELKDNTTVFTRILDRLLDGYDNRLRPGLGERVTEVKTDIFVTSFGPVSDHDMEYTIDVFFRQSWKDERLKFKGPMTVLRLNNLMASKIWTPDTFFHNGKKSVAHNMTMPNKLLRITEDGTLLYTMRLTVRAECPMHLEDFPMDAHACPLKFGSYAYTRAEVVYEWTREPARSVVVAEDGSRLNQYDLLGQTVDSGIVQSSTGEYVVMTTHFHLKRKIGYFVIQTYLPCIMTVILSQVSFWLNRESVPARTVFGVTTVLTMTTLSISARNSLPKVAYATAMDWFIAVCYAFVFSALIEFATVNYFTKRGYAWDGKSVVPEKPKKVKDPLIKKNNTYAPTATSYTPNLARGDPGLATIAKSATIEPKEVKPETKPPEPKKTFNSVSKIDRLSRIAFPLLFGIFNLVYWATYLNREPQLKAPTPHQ
T2 sequence (P18507 whole entry): T1 sequence (P18507 whole entry)
T2 sequence (P28472 whole entry): T1 sequence (P28472 whole entry)
As to the kind of experiment: Displacement of [3H]flumazenil human recombinant alpha1beta3gamma2 GABA(A) receptor expressed in HEK293 cells after 30 mins by glass fiber filtration assay. It is filed as cell-based. To be noted: in the assay text read “after 40 mins” for “after 30 mins”. In short, it runs like this: as §1

The target in test [5] is T3, GABA-A receptor; alpha-2/beta-3/gamma-2 (Homo sapiens, UniProt P18507+P28472+P47869).
T3 sequence (P18507 whole entry): T1 sequence (P18507 whole entry)
T3 sequence (P28472 whole entry): T1 sequence (P28472 whole entry)
T3 sequence (P47869 whole entry): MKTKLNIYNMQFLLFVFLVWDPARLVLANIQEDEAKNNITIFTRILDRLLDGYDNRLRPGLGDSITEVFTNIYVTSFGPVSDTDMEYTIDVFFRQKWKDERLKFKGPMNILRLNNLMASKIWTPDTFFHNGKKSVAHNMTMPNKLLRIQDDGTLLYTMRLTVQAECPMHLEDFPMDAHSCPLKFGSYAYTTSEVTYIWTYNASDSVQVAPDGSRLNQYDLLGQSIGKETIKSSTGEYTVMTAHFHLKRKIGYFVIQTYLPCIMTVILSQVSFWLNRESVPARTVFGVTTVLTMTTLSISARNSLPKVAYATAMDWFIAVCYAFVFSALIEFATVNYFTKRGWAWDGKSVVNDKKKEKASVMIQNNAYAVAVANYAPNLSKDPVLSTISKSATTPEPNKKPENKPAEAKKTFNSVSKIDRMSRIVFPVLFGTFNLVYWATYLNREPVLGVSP
As to the kind of experiment: Displacement of [3H]flumazenil human recombinant alpha2beta3gamma2 GABA(A) receptor expressed in HEK293 cells after 30 mins by glass fiber filtration assay. In kind it is cell-based. To be noted: in the assay text read “after 40 mins” for “after 30 mins”. The procedure, abridged: as §1

Test [6] concerns the target T4, GABA-A receptor; alpha-3/beta-3/gamma-2 (Homo sapiens, UniProt P18507+P28472+P34903).
T4 sequence (P18507 whole entry): T1 sequence (P18507 whole entry)
T4 sequence (P28472 whole entry): T1 sequence (P28472 whole entry)
T4 sequence (P34903 whole entry): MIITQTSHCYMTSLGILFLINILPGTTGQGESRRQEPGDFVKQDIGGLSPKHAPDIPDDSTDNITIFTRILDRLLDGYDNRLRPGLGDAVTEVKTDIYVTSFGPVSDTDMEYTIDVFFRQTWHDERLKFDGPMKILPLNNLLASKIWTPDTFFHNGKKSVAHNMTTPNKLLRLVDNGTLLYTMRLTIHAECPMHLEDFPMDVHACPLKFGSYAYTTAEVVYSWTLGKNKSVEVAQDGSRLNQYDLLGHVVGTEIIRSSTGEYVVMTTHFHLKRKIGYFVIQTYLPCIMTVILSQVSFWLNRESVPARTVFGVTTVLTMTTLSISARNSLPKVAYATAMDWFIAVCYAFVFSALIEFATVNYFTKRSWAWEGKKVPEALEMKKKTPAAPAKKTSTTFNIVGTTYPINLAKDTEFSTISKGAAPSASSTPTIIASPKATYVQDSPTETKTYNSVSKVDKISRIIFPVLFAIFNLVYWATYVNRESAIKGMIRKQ
In words: Displacement of [3H]flumazenil human recombinant alpha3beta3gamma2 GABA(A) receptor expressed in HEK293 cells after 30 mins by glass fiber filtration assay. To be noted: in the assay text read “after 40 mins” for “after 30 mins”. In kind it is cell-based. In short, it runs like this: as §1

The species named for test [7] is Homo sapiens. In words: Selectivity ratio of Ki for human recombinant alpha3beta3gamma2 GABA(A) receptor to Ki for human recombinant alpha1beta3gamma2 GABA(A) receptor. The procedure, abridged:
as §2

The species entered for test [8] is Homo sapiens. As to the kind of experiment: Selectivity ratio of Ki for human recombinant alpha5beta3gamma2 GABA(A) receptor to Ki for human recombinant alpha1beta3gamma2 GABA(A) receptor. The procedure, abridged:
as §2

The text below walks through data of ChEMBL document CHEMBL1641431, “Triazoloquinazolinediones as novel high affinity ligands for the benzodiazepine site of GABA(A) receptors” (Bioorg Med Chem, 2011).

Molecules are shown by their SMILES.

`O=c1[nH]c2ccc(Br)cc2c2nn(-c3ccc(Cl)cc3)c(=O)n12` gave a Ki in test [1] of 0.6 nM.

In turn, `Cc1ccc(-n2nc3c4cc(Cc5cccc(F)c5)ccc4[nH]c(=O)n3c2=O)cc1` registered an inhibitory constant (Ki) in test [1] of 2.1 nM.

On to `Cc1ccc(-n2nc3c4cc(CCc5ccncc5)ccc4[nH]c(=O)n3c2=O)cc1`, for which, in test [1], affinity was put at a Ki of 0.17 nM.

On to `Cc1ccc(-n2nc3c4cc(CCc5ccccc5)ccc4[nH]c(=O)n3c2=O)cc1`, for which the Ki in test [2] came to 66 nM; in test [4] it was 3.6 nM; in test [5], 65 nM; in test [1], 4 nM; in test [6], 9.7 nM. In addition, in the test listed under Homo sapiens [3], the Ratio Ki amounted to 18.

In turn, `O=c1[nH]c2ccc(Br)cc2c2nn(-c3ccccc3)c(=O)n12` gave a Ki in test [1] of 0.24 nM.

Compound `Cc1ccc(-n2nc3c4cc(CCc5ccc(Oc6ccccc6)cc5)ccc4[nH]c(=O)n3c2=O)cc1` gave a Ki in test [1] of 123 nM.

`O=c1[nH]c2ccc(Br)cc2c2nn(-c3ccccc3F)c(=O)n12` showed an inhibition constant Ki in test [1] of 0.2 nM.

The compound `Cc1ccc(-n2nc3c4cc(CCc5ccccn5)ccc4[nH]c(=O)n3c2=O)cc1` gave a Ki in test [1] of 0.53 nM.

Turning to `Cc1ccc(-n2nc3c4cc(CCC(=O)O)ccc4[nH]c(=O)n3c2=O)cc1`, the Ki in test [1] came to 1.4 nM.

Turning to `Cc1ccc(-n2nc3c4cc(Cc5ccccc5)ccc4[nH]c(=O)n3c2=O)cc1`, the Ki in test [1] came out at 1 nM.

Take `Cc1ccc2[nH]c(=O)n3c(=O)n(-c4ccccc4)nc3c2c1`: in the test filed under Homo sapiens [3], the Ratio Ki amounted to 2. In addition, the Ki is 0.43 nM in test [4], 1 nM in test [5], 0.62 nM in test [1] and 1.3 nM in test [6].

Take `Cc1ccc(-n2nc3c4cc(Br)ccc4[nH]c(=O)n3c2=O)cc1`: the Ki in test [1] was 0.47 nM.

The compound `Cc1ccc(-n2nc3c4cc(Cc5ccsc5)ccc4[nH]c(=O)n3c2=O)cc1` yielded a Ki in test [1] of 0.23 nM.

In the case of `Cc1ccc(-n2nc3c4cc(CCc5ccsc5)ccc4[nH]c(=O)n3c2=O)cc1`, the Ki was 3.6 nM in test [2]; 0.14 nM in test [4]; 1.7 nM in test [5]; 0.94 nM in test [1]; 0.71 nM in test [6]. In addition, the figures for the Ratio Ki in the test listed under Homo sapiens [7] and in the test listed under Homo sapiens [8] were 5 and 26, respectively.

As for `Cc1ccc(-n2nc3c4cc(CCc5ccc(-c6ccccc6)cc5)ccc4[nH]c(=O)n3c2=O)cc1`, the affinity in test [1] corresponds to a Ki of 1570 nM.

In turn, `Cc1ccc(-n2nc3c4cc(C#Cc5ccccc5)ccc4[nH]c(=O)n3c2=O)cc1` registered a Ki in test [1] of 40 nM.

Turning to `Cc1ccc(-n2nc3c4cc(CCc5cccnc5)ccc4[nH]c(=O)n3c2=O)cc1`, the Ki worked out at 9.1 nM in test [2]; 0.68 nM in test [4]; 4.4 nM in test [5]; 0.2 nM in test [1]; 2.3 nM in test [6]. Further, the Ratio Ki in the test listed under Homo sapiens [7] came to 3; in the test listed under Homo sapiens [8], 13.

For the compound `Cc1ccc(-n2nc3c4cc(CCc5cccc(O)c5)ccc4[nH]c(=O)n3c2=O)cc1`, in test [1], the Ki was found to be 12.4 nM.
